PMC8463264 (Acta Pharmaceutica Sinica. B, 2020)
Values belong to the molecule of their own block, whether it stands above or below them. Where no end group is shown, it is not given here.

Legend:
CXCR4-tropic HIV-1 = experiment: X4-HIV-1 inhibition assay in TZM-bl reporter cells; type: cell-based; conditions: for fold increase of antiviral (anti-HIV-1) activity over WSC02: ratio of IC50 values vs WSC02
[1] = tested on: CXCL12-induced intracellular Ca^2+ mobilization in BCR-ABL expressing murine pro/pre B cells; experiment: CXCL12-induced Ca2+ mobilization assay; type: cell-based, mouse
[2] = tested on: immune cell infiltration into BAL of BALB/c mice; experiment: Mouse model of allergic airway hypereosinophilia; type: in vivo; conditions: for effect on influx of macrophages into BAL: OVA-challenged mice
[3] = tested on: MC903-induced skin inflammation of ears of BALB/c mice; experiment: Mouse model of atopic dermatitis; type: in vivo
[4] = cited from earlier work
CXCR4 = CXCR4 (Homo sapiens, UniProt P61073); experiment: CXCR4 12G5 antibody competition assay on SupT1 cells; type: binding
[5] = tested on: SupT1 migration towards a CXCL12 gradient; experiment: Transwell cell migration assay; type: cell-based
Outline: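 SupT1 cells (0.75 × 10^5) in RPMI with 0.1% BSA go into the upper chamber of a 5 μm polycarbonate transwell, with or without compound, and settle ~15 min. The lower chamber holds buffer with or without 100 ng/mL CXCL12 plus compound. After 4 h of migration at 37 °C (5% CO2), lower-chamber cells are counted by CellTiter-Glo and normalized to CXCL12-only. Mean ± SEM, n = 3; fold values compare IC50s.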

zebrafish embryos = experiment: Toxicity in zebrafish embryos; type: in vivo
Outline: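 Wild-type embryos dechorionated at 24 hpf with 1 mg/mL pronase in E3, then exposed 24 h in E3 containing peptide. Two independent assays per concentration, each on 10 × 3 embryos. Controls: PBS solvent diluted in E3 matching the highest-dose amount, and pleurocidin peptide NRC-03. Scored at 48 hpf by stereomicroscope: lysis/necrosis, delay/malformations, heart edema/reduced or absent circulation.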

mice = experiment: Observation of visible or behavioral adverse effects in mice; type: in vivo, mouse; conditions: administered topically onto the ears or intranasally into lungs of mice
[6] = 12.6 μmol/kg intranasal, 2 h before each OVA challenge, BAL on day 8, mean ± SEM
[7] = 315 nmol/ear topically daily, day 11, mean ± SEM
[8] = 16 μmol/kg intranasal, 2 h before each OVA challenge, BAL on day 8, mean ± SEM
[9] = 2.5 nmol/ear every two days, day 11 (disease inducer)
[10] = 20 nmol/ear topically daily, day 11, mean ± SEM

Sequence of CXCR4 (P61073 whole entry): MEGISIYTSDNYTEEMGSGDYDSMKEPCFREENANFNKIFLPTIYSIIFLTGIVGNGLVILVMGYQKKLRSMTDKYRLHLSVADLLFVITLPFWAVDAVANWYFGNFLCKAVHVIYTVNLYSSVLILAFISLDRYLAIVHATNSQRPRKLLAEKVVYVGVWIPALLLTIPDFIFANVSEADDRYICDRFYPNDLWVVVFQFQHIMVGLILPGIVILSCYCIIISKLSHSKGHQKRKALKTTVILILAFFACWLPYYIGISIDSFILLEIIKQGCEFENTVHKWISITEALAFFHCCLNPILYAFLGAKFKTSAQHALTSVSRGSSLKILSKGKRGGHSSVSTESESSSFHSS

IC50 (CXCR4-tropic HIV-1; Human immunodeficiency virus 1, TZM-bl, read-out: IC50±SEM X4-HIV-1): 12 ± 2 nM
Molecule: c1cc(CN2CCCNCCNCCCNCC2)ccc1CN1CCCNCCNCCCNCC1 [AMD3100, Plerixafor]
effect on CXCL12-induced Ca2+ mobilization ([1]; 1 μmol/L compound): reduced Ca^2+ mobilization | effect on CXCL12-induced Ca2+ mobilization ([1]; 10 μmol/L compound): completely abrogated | inhibition of recruitment of B cells into BAL [2, 6]: 47 ± 17% | inhibition of recruitment of T cells into BAL [2, 6]: 47 ± 15% | inhibition of recruitment of eosinophils into BAL [2, 6]: 56 ± 13% | inhibition of recruitment of neutrophils into BAL [2, 6]: 57 ± 14% | inhibition of recruitment of total cells into BAL [2, 6]: 41 ± 13% | inhibition of MC903 induced ear thickness [3, 7]: 25 ± 7% | inhibition of disease score [3, 7]: 18 ± 6% | stability towards plasma proteases [4]: resistant to plasma proteases

Molecule: H-ILRWSKKVPCVS [JM#1]
fold increase of antiviral (anti-HIV-1) activity over WSC02 (CXCR4-tropic HIV-1): 9 fold

Molecule: CC[C@H](C)[C@H](N)C(=O)N[C@@H](CC(C)C)C(=O)N[C@@H](CCCNC(=N)N)C(=O)N[C@@H](Cc1c[nH]c2ccccc12)C(=O)N[C@@H](CO)C(=O)N[C@@H](CCCNC(=N)N)C(=O)N[C@@H](CCCCN)C(=O)N[C@@H](CC(C)C)C(=O)N1CCC[C@H]1C(=O)N[C@@H](CS)C(=O)N[C@H](C(=O)N[C@@H](CO)C(=O)O)C(C)C [JM#21]
IC50 (CXCR4): 220 ± 20 nM | fold more active than AMD3100 in 12G5 competition (CXCR4; vs AMD3100): about 3 fold | fold more active than WSC02 in 12G5 competition (CXCR4; vs WSC02): ~2 fold | fold more efficient than WSC02 in blocking migration ([5]; vs WSC02): 33 fold | fold more efficient than EPI-X4 in blocking migration ([5]; vs wild type peptide EPI-X4): more than 1400 fold | toxicity in zebrafish embryos (acute, developmental, cardiotoxicity) (zebrafish embryos; exposure 24 h from 24 hpf, 3, 30 and 300 μmol/L, 60 embryos per group): not toxic | inhibition of recruitment of B cells into BAL [2, 8]: 71 ± 5% | inhibition of recruitment of T cells into BAL [2, 8]: 73 ± 13% | inhibition of recruitment of eosinophils into BAL [2, 8]: 80 ± 1% | inhibition of recruitment of neutrophils into BAL [2, 8]: 42 ± 15% | effect on influx of macrophages into BAL ([2]; 16 μmol/kg intranasal): not macrophages | inhibition of MC903-induced ear thickening ([3]; 400 nmol/ear topically daily, day 11, mean ± SEM): 88 ± 4% | visible or behavioral adverse effects (mice): did not observe visible or behavioral adverse effects

Molecule: H-IVRWSKKVPCVS [WSC02]
visible or behavioral adverse effects (mice): did not observe visible or behavioral adverse effects

Molecule: C=C1/C(=C\C=C2/CCC[C@]3(C)[C@@H]([C@H](C)/C=C/[C@@H](O)C4CC4)CC[C@@H]23)C[C@@H](O)C[C@@H]1O [MC903, calcipotriol hydrate]
disease score (0-12, Table 3) [3, 9]: 9.4 ± 0.1 | increase of the ear thickness as compared to control [3, 9]: 3.1 ± 0.1 fold

Molecule: C[C@@H]1C[C@H]2[C@@H]3CCC4=CC(=O)C=C[C@]4(C)[C@@]3(F)[C@@H](O)C[C@]2(C)[C@@]1(O)C(=O)CO [dexamethasone]
inhibition of MC903-induced ear thickening [3, 10]: 96 ± 2% | inhibition of disease score [3, 10]: 97 ± 2%

IC50 (CXCR4): 3240 ± 620 nM
Molecule: H-LVRYTKKVPQVSTPTL [EPI-X4]
effect on CXCL12-induced Ca2+ mobilization ([1]; at the tested concentrations): almost inactive | inhibition of recruitment of B cells into BAL [2, 8]: 54 ± 9% | inhibition of recruitment of T cells into BAL [2, 8]: 61 ± 8% | inhibition of recruitment of eosinophils into BAL [2, 8]: 76 ± 7% | inhibition of recruitment of neutrophils into BAL [2, 8]: 63 ± 7% | effect on influx of macrophages into BAL ([2]; 16 μmol/kg intranasal): not macrophages | visible or behavioral adverse effects (mice): did not observe visible or behavioral adverse effects

Molecule: H-IVRWSKKFPCVS [JM#7]
fold increase of antiviral (anti-HIV-1) activity over WSC02 (CXCR4-tropic HIV-1): about 2 fold

Molecule: GRRKRKWLRRIGKGVKIIGGAALDHL-NH2 [NRC-03]
toxicity in zebrafish embryos (positive control) (zebrafish embryos; 6 μmol/L, exposure 24 h): acutely toxic
